Results from PubChem BioAssay AID588559 (The Scripps Research Institute Molecular Screening Center, 2011).
Activity calls are given as the source filed them.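 How the source made its calls: active means PAD4 enzyme activity blocked 50% or more; inactive means under 50% inhibition.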

biological target: Protein-arginine deiminase type-4 (Homo sapiens) (UniProt Q9UM07); assay: PAD4 inhibitors, single-concentration test, late-stage follow-up, biochemical, BAEE substrate, colorimetric citrulline readout (AID 588559); conditions: recombinant PAD4, BAEE substrate, colorimetric citrulline detection; at 100 µM; hits give high values
Sequence (Q9UM07 whole entry, looked up): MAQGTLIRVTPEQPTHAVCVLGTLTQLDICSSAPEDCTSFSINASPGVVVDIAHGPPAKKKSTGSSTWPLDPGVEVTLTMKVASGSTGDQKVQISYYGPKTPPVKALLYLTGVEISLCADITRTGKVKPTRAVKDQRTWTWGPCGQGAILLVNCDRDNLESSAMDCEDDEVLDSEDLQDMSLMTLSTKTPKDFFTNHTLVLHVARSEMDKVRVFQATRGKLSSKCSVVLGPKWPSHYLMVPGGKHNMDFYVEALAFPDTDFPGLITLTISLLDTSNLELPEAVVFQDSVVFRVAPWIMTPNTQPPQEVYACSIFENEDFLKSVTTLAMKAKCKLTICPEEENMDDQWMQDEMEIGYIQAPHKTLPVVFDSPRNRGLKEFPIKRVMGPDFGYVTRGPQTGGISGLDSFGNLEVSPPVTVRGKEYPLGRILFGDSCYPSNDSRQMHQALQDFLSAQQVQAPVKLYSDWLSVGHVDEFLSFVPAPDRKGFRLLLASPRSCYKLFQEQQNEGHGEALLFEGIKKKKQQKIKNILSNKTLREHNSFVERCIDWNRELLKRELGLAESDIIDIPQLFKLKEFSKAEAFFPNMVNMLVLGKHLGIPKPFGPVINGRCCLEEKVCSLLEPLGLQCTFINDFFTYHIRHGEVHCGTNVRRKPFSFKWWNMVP
In short: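 Benchmarks: DMSO vehicle control; system: recombinant PAD4; amount: PAD4 at 0.2 µM; medium: Tris pH 7.6, Ca2+ and DTT; signal: colorimetric citrulline absorbance at 540 nm; evaluation: percent inhibition of citrulline formation relative to DMSO, via citrulline standard; incubation: 15 min enzyme–compound preincubation, then 15 min BAEE reaction, 37 °C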

inhibition | Compound
98% | COC1=C(Br)C(=O)c2nc(-c3ccccn3)ccc2C1=O
-8% (inactive) | O=C(O)c1cccc(-c2ccc3ccc(Br)c(OCc4ccccc4)c3n2)n1
98% | O=C1C(O)=C(O)C(=O)c2ncccc21
-12% (inactive) | COc1ccc2ncccc2c1[N+](=O)[O-]
97% | NC1=CC(=O)c2ccc(-c3cc(C(=O)O)ccc3N)nc2C1=O
100% | O=C1C=C(Br)C(=O)c2ncccc21
-21% (inactive) | COC(=O)c1nnc(C(=O)OC)c(-c2ccc3ccccc3n2)n1
97% | O=C1C(Br)=CC(=O)c2ncccc21
98% | NC1=CC(=O)c2ccc(-c3cccc(C(=O)O)n3)nc2C1=O
90% | COC(=O)c1cccc(-c2ccc3c(n2)C(=O)C(Br)=CC3=O)n1
-10% (inactive) | COc1ccc2nc(C#N)ccc2c1
-13% (inactive) | COc1ccc2nc(C#N)ccc2c1[N+](=O)[O-]

Second part, the molecule before the results:

Compound | inhibition
NC1=CC(=O)c2cccnc2C1=O | 98%
NC1=CC(=O)c2ccc(-c3ccccn3)nc2C1=O | 88%
COC(=O)c1cc(-c2ccccc2)c(C(=O)OC)c(-c2ccc3ccccc3n2)n1 | -11% (inactive)
COC(=O)c1nnc(C(=O)OC)c(-c2ccc3c([N+](=O)[O-])c(OC)ccc3n2)n1 | -12% (inactive)
COC(=O)c1cccc(-c2ccc3ccc(Br)c(O)c3n2)n1 | 27% (inactive)
COC(=O)c1nc(-c2ccc3c(n2)C(=O)C(Br)=CC3=O)c2[nH]c3ccccc3c2c1C | 0% (inactive)
COC(=O)c1nc(C(C)=O)c2[nH]c3ccccc3c2c1C | 0% (inactive)
COC1=C(N)C(=O)c2ncccc2C1=O | 99%
COC1=CC(=O)c2nc(C#N)ccc2C1=O | 98%
CCOC(=O)c1nc(C(=O)OCC)c(C(=O)OCC)c(-c2ccc(OC)c(OC)c2OCc2ccccc2)c1C | 2% (inactive)
COC(=O)c1nc(C(=O)OC)c(NC(C)=O)c(-c2ccccc2Br)c1C | 67%
COC1=C(I)C(=O)c2nc(C#N)ccc2C1=O | 98%
COC(=O)c1nc(C(=O)OC)c(N)c(-c2ccccc2Br)c1C | 9% (inactive)
COC(=O)c1cccc(-c2ccc3c(n2)C(=O)C(N)=CC3=O)n1 | 91%
COC1=C(Br)C(=O)c2ncccc2C1=O | 90%
NC1=C(N)C(=O)c2ccccc2C1=O | 97%
COC(=O)c1nnc(C(=O)OC)c(-c2ccc3cc(OC)ccc3n2)n1 | -2% (inactive)
